{"data": "Experimental data pooled from the literature", "organism": "Pichia kudriavzevii", "note": "Protocols differ between the studies behind these lines."}
{"Structure (SMILES)": "CCCCCCCCCCCN1CCN(CC(O)(Cn2cncn2)c2ccc(F)cc2F)CC1 (stereo not drawn)", "assay": "microbial growth, broth dilution", "test system": "ATCC6258", "setting": "48 h", "measurement": "MIC", "result": "1.95 µg/mL"}
{"Structure (SMILES)": "CCCCCCOc1c(OC)cc(NC(C)CCCN)c2nc(C(C)(C)C)cc(C)c12 (stereo not drawn)", "assay": "microbial growth", "test system": "ATCC6258", "measurement": "IC50", "result": "3.73 µg/mL"}
{"Structure (SMILES)": "C#CCCCCCCCCCCCC(O)CC(O)CO (stereo not drawn)", "assay": "microbial growth, broth dilution", "test system": "ATCC6258", "measurement": "IC50", "result": "> 200 µg/mL"}
{"Structure (SMILES)": "CCCCCOc1c(OC)cc(NC(C)CCCNC(=O)C(N)CC(C)C)c2nc(C(C)(C)C)ccc12 (stereo not drawn)", "assay": "microbial killing", "test system": "ATCC6258", "measurement": "MFC", "result": "10 µg/mL"}
{"Structure (SMILES)": "C[C@@H]1[C@H](O)[C@@H](C)/C=C/C=C/C=C/C=C/C=C/C=C/C=C/[C@H](O[C@@H]2O[C@H](C)[C@@H](O)[C@H](N)[C@@H]2O)C[C@@H]2O[C@](O)(C[C@@H](O)C[C@@H](O)[C@H](O)CC[C@@H](O)C[C@@H](O)CC(=O)O[C@H]1C)C[C@H](O)[C@H]2C(=O)O", "assay": "microbial growth, broth dilution", "test system": "ATCC6258", "measurement": "IC50", "result": "0.6 µg/mL"}
{"Structure (SMILES)": "OC(Cn1cncn1)(Cn1cncn1)c1ccc(F)cc1F", "assay": "microbial growth", "measurement": "MIC90", "result": "64 µg/mL"}
{"Structure (SMILES)": "CN1CCNCC1", "assay": "microbial growth, broth dilution", "test system": "ATCC6258", "setting": "48 h", "measurement": "MIC", "result": "> 31.3 µg/mL"}
{"Structure (SMILES)": "CCCCCCCOc1c(OC)cc(NC(C)CCCN)c2nc(C(C)(C)C)cc(C)c12 (stereo not drawn)", "assay": "microbial growth", "test system": "ATCC6258", "measurement": "IC50", "result": "2.89 µg/mL"}
{"Structure (SMILES)": "C=CCCCCCCCCCCCC(O)CC(O)CO (stereo not drawn)", "assay": "microbial growth, broth dilution", "test system": "ATCC6258", "measurement": "IC50", "result": "> 200 µg/mL"}
{"Structure (SMILES)": "C[C@@H]1[C@H](O)[C@@H](C)/C=C/C=C/C=C/C=C/C=C/C=C/C=C/[C@H](O[C@@H]2O[C@H](C)[C@@H](O)[C@H](N)[C@@H]2O)C[C@@H]2O[C@](O)(C[C@@H](O)C[C@@H](O)[C@H](O)CC[C@@H](O)C[C@@H](O)CC(=O)O[C@H]1C)C[C@H](O)[C@H]2C(=O)O", "assay": "microbial growth", "test system": "ATCC6258", "measurement": "IC50", "result": "0.54 µg/mL"}
{"Structure (SMILES)": "CCCCCCCCCCN1CCN(CC(O)(Cn2cncn2)c2ccc(F)cc2F)CC1 (stereo not drawn)", "assay": "microbial growth, broth dilution", "test system": "ATCC6258", "setting": "48 h", "measurement": "MIC", "result": "1.95 µg/mL"}
{"Structure (SMILES)": "CCCCCCCOc1c(OC)cc(NC(C)CCCN)c2nc(C(C)(C)C)ccc12 (stereo not drawn)", "assay": "microbial killing", "test system": "ATCC6258", "measurement": "MFC", "result": "5 µg/mL"}
{"Structure (SMILES)": "Fc1ccc(C2(Cn3cncn3)CO2)c(F)c1 (stereo not drawn)", "assay": "microbial growth, broth dilution", "test system": "ATCC6258", "setting": "48 h", "measurement": "MIC", "result": "> 31.3 µg/mL"}
{"Structure (SMILES)": "Nc1[nH]c(=O)ncc1F", "assay": "microbial growth", "measurement": "MIC90", "result": "8 µg/mL"}
{"Structure (SMILES)": "CCCCCCCCCCCCCN1CCNCC1", "assay": "microbial growth, broth dilution", "test system": "ATCC6258", "setting": "48 h", "measurement": "MIC", "result": "0.975 µg/mL"}
{"Structure (SMILES)": "C[C@@H]1[C@H](O)[C@@H](C)/C=C/C=C/C=C/C=C/C=C/C=C/C=C/[C@H](O[C@@H]2O[C@H](C)[C@@H](O)[C@H](N)[C@@H]2O)C[C@@H]2O[C@](O)(C[C@@H](O)C[C@@H](O)[C@H](O)CC[C@@H](O)C[C@@H](O)CC(=O)O[C@H]1C)C[C@H](O)[C@H]2C(=O)O", "assay": "microbial killing", "test system": "ATCC6258", "measurement": "MFC", "result": "1.25 µg/mL"}
{"Structure (SMILES)": "CC[C@H](C)C[C@H](C)CCCCCCCCC(=O)N[C@H]1C[C@@H](O)[C@@H](NCCN)NC(=O)[C@@H]2[C@@H](O)CCN2C(=O)[C@H]([C@H](O)CCN)NC(=O)[C@H]([C@H](O)[C@@H](O)c2ccc(O)cc2)NC(=O)[C@@H]2C[C@@H](O)CN2C(=O)[C@H]([C@@H](C)O)NC1=O", "assay": "microbial growth, broth dilution", "test system": "ATCC6258", "setting": "48 h", "measurement": "MIC", "result": "0.48 µg/mL"}
{"Structure (SMILES)": "COc1cc(NC(C)CCCN)c2nc(C(C)(C)C)ccc2c1Oc1ccc(Cl)c(Cl)c1 (stereo not drawn)", "assay": "microbial growth", "test system": "ATCC6258", "measurement": "IC50", "result": "8.65 µg/mL"}
{"Structure (SMILES)": "CC(=O)N1CCN(c2ccc(OCC3COC(Cn4ccnc4)(c4ccc(Cl)cc4Cl)O3)cc2)CC1 (stereo not drawn)", "assay": "microbial growth", "measurement": "MIC90", "result": "1 µg/mL"}
{"Structure (SMILES)": "CCCCCCCCCCCCN1CCNCC1", "assay": "microbial growth, broth dilution", "test system": "ATCC6258", "setting": "48 h", "measurement": "MIC", "result": "1.95 µg/mL"}
{"Structure (SMILES)": "CCCCCOc1c(OC)cc(NC(C)CCCNC(=O)C(N)Cc2ccccc2)c2nc(C(C)(C)C)ccc12 (stereo not drawn)", "assay": "microbial growth", "test system": "ATCC6258", "measurement": "IC50", "result": "7.37 µg/mL"}
